{"source": "ChEMBL document CHEMBL1145462", "about": "“In vivo pharmacodynamic activity of the glycopeptide dalbavancin” (Antimicrob Agents Chemother, 2007)", "key": {"Staphylococcus aureus [1]": {"test_system": "Staphylococcus aureus", "assay": "AUC/MBC ratio of methicillin-resistant Staphylococcus aureus infected neutropenic mouse thigh infection model at 53.5 mg/kg, ip administered every 24 hrs by 2-log killing experiment", "format": "functional", "conditions": "route intraperitoneal"}, "Streptococcus pneumoniae [2]": {"test_system": "Streptococcus pneumoniae", "assay": "AUC/MIC ratio of Streptococcus pneumoniae 1293 infected neutropenic mouse thigh infection model at 1.68 mg/kg, ip administered every 72 hrs by 2-log killing experiment", "format": "functional", "conditions": "route intraperitoneal"}, "Staphylococcus aureus [3]": {"test_system": "Staphylococcus aureus", "assay": "Antibacterial activity against Staphylococcus aureus ATCC 25923 by microdilution method", "format": "functional", "how_it_was_run": "(§1)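 MIC and MBC were determined by CLSI broth microdilution, in duplicate on at least two occasions. Staphylococci were grown in Mueller-Hinton broth and agar; pneumococci were plated on sheep blood agar.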"}, "Staphylococcus aureus [4]": {"test_system": "Staphylococcus aureus", "assay": "AUC/MIC ratio of Staphylococcus aureus 31005 infected neutropenic mouse thigh infection model at 127 mg/kg, ip administered every 72 hrs by 2-log killing experiment", "format": "functional", "conditions": "route intraperitoneal"}, "[5]": {"assay": "Half life in bacterial pathogen-infected neutropenic Swiss ICR mouse thigh infection model at 2.5 mg/kg, ip", "format": "ADME, organism-based", "design": "dose 2.5 mg/kg, route intraperitoneal", "conditions": "in vivo", "how_it_was_run": "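Single ip dose (0.2 ml) given to thigh-infected neutropenic ICR Swiss mice. Retro-orbital blood taken from groups of three at 0.5–96 h; plasma assayed microbiologically with Bacillus subtilis (detection limit 0.10 mg/liter). Half-life derived by linear least-squares regression within a noncompartmental analysis.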"}, "Staphylococcus aureus [6]": {"test_system": "Staphylococcus aureus", "assay": "Bactericidal activity in ip dosed […] Staphylococcus aureus ATCC 29213 infected neutropenic mouse thigh infection model assessed as reduction of colony count after 96 hrs by time kill study", "format": "functional, Thigh muscle", "how_it_was_run": "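Neutropenic mice (cyclophosphamide ip 150 mg/kg day −4, 100 mg/kg day −1, then every 48 h) infected in thigh with 0.1 ml log-phase inoculum (10^6.6–10^7.6 CFU/ml) under halothane. Single ip doses of 5, 10, 20, 40, or 80 mg/kg were given 2 h later. Two mice sampled at 0.5–96 h. Thighs processed for CFU, reported as mean ± SD log10 CFU/thigh.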"}, "Staphylococcus aureus [7]": {"test_system": "Staphylococcus aureus", "assay": "AUC/MBC ratio of methicillin-resistant Staphylococcus aureus infected neutropenic mouse thigh infection model at 43 mg/kg, ip administered every 72 hrs by static effect experiment", "format": "functional", "conditions": "route intraperitoneal"}, "Staphylococcus aureus [8]": {"test_system": "Staphylococcus aureus", "assay": "AUC/MBC ratio of methicillin-resistant Staphylococcus aureus infected neutropenic mouse thigh infection model at 45.3 mg/kg, ip administered every 24 hrs by 1-log killing experiment", "format": "functional", "conditions": "route intraperitoneal"}, "Streptococcus pneumoniae [9]": {"test_system": "Streptococcus pneumoniae", "assay": "AUC/MIC ratio of Streptococcus pneumoniae 1293 infected neutropenic mouse thigh infection model at 1.01 mg/kg, ip administered every 72 hrs by static effect experiment", "format": "functional", "conditions": "route intraperitoneal"}, "Streptococcus pneumoniae [10]": {"test_system": "Streptococcus pneumoniae", "assay": "AUC/MIC ratio of Streptococcus pneumoniae 1325 infected neutropenic mouse thigh infection model at 1.6 mg/kg, ip administered every 24 hrs by 1-log killing experiment", "format": "functional", "conditions": "route intraperitoneal"}, "Streptococcus pneumoniae [11]": {"test_system": "Streptococcus pneumoniae", "assay": "AUC/MIC ratio of Streptococcus pneumoniae 1396 infected neutropenic mouse thigh infection model at 0.69 mg/kg, ip administered every 72 hrs by 2-log killing experiment", "conditions": "route intraperitoneal"}, "Streptococcus pneumoniae [12]": {"test_system": "Streptococcus pneumoniae", "assay": "AUC/MIC ratio of Streptococcus pneumoniae 1293 infected neutropenic mouse thigh infection model at 1.28 mg/kg, ip administered every 72 hrs by 1-log killing experiment", "format": "functional", "conditions": "route intraperitoneal"}, "Staphylococcus aureus [13]": {"test_system": "Staphylococcus aureus", "assay": "Bactericidal activity against […] Staphylococcus aureus ATCC 29213 infected neutropenic Swiss ICR mouse thigh infection model assessed as drug level causing 2-log reduction of bacterial count at 15 mg/kg, ip dosed every 36 hrs", "format": "functional", "conditions": "route intraperitoneal"}, "Staphylococcus aureus [14]": {"test_system": "Staphylococcus aureus", "assay": "AUC/MBC ratio of Staphylococcus aureus Smith infected neutropenic mouse thigh infection model at 50.7 mg/kg, ip administered every 24 hrs by 1-log killing experiment", "format": "functional", "conditions": "route intraperitoneal"}, "Staphylococcus aureus [15]": {"test_system": "Staphylococcus aureus", "assay": "AUC/MIC ratio of Staphylococcus aureus Smith infected neutropenic mouse thigh infection model at 95 mg/kg, ip administered every 72 hrs by 1-log killing experiment", "format": "functional", "conditions": "route intraperitoneal"}, "Streptococcus pneumoniae [16]": {"test_system": "Streptococcus pneumoniae", "assay": "AUC/MIC ratio of Streptococcus pneumoniae 1325 infected neutropenic mouse thigh infection model at 1.73 mg/kg, ip administered every 24 hrs by 2-log killing experiment", "format": "functional", "conditions": "route intraperitoneal"}, "Streptococcus pneumoniae [17]": {"test_system": "Streptococcus pneumoniae", "assay": "Bactericidal activity against penicillin-susceptible Streptococcus pneumoniae ATCC 10813 infected neutropenic Swiss ICR mouse thigh infection model assessed as drug level causing 1-log reduction of bacterial count at 1.26 mg/kg, ip dosed every 36 hrs", "format": "functional", "conditions": "route intraperitoneal"}, "Streptococcus pneumoniae [18]": {"test_system": "Streptococcus pneumoniae", "assay": "AUC/MIC ratio of Streptococcus pneumoniae ATCC 10813 infected neutropenic mouse thigh infection model at 1.75 mg/kg, ip administered every 24 hrs by 2-log killing experiment", "format": "functional", "conditions": "route intraperitoneal"}, "Streptococcus pneumoniae [19]": {"test_system": "Streptococcus pneumoniae", "assay": "AUC/MIC ratio of Streptococcus pneumoniae 1396 infected neutropenic mouse thigh infection model at 0.52 mg/kg, ip administered every 72 hrs by static effect experiment", "format": "functional", "conditions": "route intraperitoneal"}, "Staphylococcus aureus [20]": {"test_system": "Staphylococcus aureus", "assay": "AUC/MIC ratio of Staphylococcus aureus Smith infected neutropenic mouse thigh infection model at 73.5 mg/kg, ip administered every 24 hrs by 2-log killing experiment", "format": "functional", "conditions": "route intraperitoneal"}, "Streptococcus pneumoniae [21]": {"test_system": "Streptococcus pneumoniae", "assay": "Bactericidal activity in Streptococcus pneumoniae ATCC 10813 infected neutropenic mouse thigh infection model assessed as drug level causing 2-log reduction of bacterial count at 4.13 mg/kg/6days", "format": "functional"}, "Staphylococcus aureus [22]": {"test_system": "Staphylococcus aureus", "assay": "Bactericidal activity against […] Staphylococcus aureus ATCC 29213 infected neutropenic Swiss ICR mouse thigh infection model assessed as drug level causing 1-log reduction of bacterial count at 267 mg/kg, ip dosed every 24 hrs", "format": "functional", "conditions": "route intraperitoneal"}, "Streptococcus pneumoniae [23]": {"test_system": "Streptococcus pneumoniae", "assay": "AUC/MIC ratio of Streptococcus pneumoniae 1329 infected neutropenic mouse thigh infection model at 0.90 mg/kg, ip administered every 24 hrs by static effect experiment", "format": "functional", "conditions": "dose 0.9 mg/kg; route intraperitoneal"}, "Streptococcus pneumoniae [24]": {"test_system": "Streptococcus pneumoniae", "assay": "Antibacterial activity against Streptococcus pneumoniae 1325 by microdilution method", "format": "functional", "how_it_was_run": "as §1"}, "Staphylococcus aureus [25]": {"test_system": "Staphylococcus aureus", "assay": "Antibacterial activity against Staphylococcus aureus 31005 by microdilution method", "format": "functional", "how_it_was_run": "as §1"}, "Staphylococcus aureus [26]": {"test_system": "Staphylococcus aureus", "assay": "AUC/MBC ratio of Staphylococcus aureus Smith infected neutropenic mouse thigh infection model at 73.5 mg/kg, ip administered every 24 hrs by 2-log killing experiment", "format": "functional", "conditions": "route intraperitoneal"}, "Staphylococcus aureus [27]": {"test_system": "Staphylococcus aureus", "assay": "AUC/MBC ratio of Staphylococcus aureus 31005 infected neutropenic mouse thigh infection model at 49.3 mg/kg, ip administered every 24 hrs by static effect experiment", "format": "functional", "conditions": "route intraperitoneal"}, "Staphylococcus aureus [28]": {"test_system": "Staphylococcus aureus", "assay": "AUC/MIC ratio of Staphylococcus aureus ATCC 25923 infected neutropenic mouse thigh infection model at 42.7 mg/kg, ip administered every 24 hrs by static effect experiment", "format": "functional", "conditions": "route intraperitoneal"}, "Staphylococcus aureus [29]": {"test_system": "Staphylococcus aureus", "assay": "AUC/MIC ratio of methicillin-resistant Staphylococcus aureus infected neutropenic mouse thigh infection model at 45.3 mg/kg, ip administered every 24 hrs by 1-log killing experiment", "format": "functional", "conditions": "route intraperitoneal"}, "[30]": {"assay": "AUC in bacterial pathogen-infected neutropenic Swiss ICR mouse thigh infection model at 40 mg/kg, ip", "format": "ADME, organism-based", "design": "dose 40 mg/kg, route intraperitoneal", "conditions": "in vivo", "how_it_was_run": "(§2)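 Thigh-infected neutropenic mice received single intraperitoneal doses (2.5, 5, 10, 20, 40, 80 mg/kg; 0.2 ml/dose). Blood was drawn by retroorbital aspiration from groups of three mice at 0.5, 1, 2, 4, 6, 24, 48, 72 and 96 h. Plasma levels were measured by microbiologic assay with Bacillus subtilis (detection limit 0.10 mg/liter). Noncompartmental analysis was used: half-life by linear least-squares regression, AUC by trapezoidal rule.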"}, "[31]": {"assay": "Cmax in bacterial pathogen-infected neutropenic Swiss ICR mouse thigh infection model at 20 mg/kg, ip", "format": "ADME, organism-based", "design": "dose 20 mg/kg, route intraperitoneal", "conditions": "in vivo", "how_it_was_run": "as §2"}}}
{"smiles": "CN[C@H]1C(=O)N[C@@H]2Cc3ccc(cc3)Oc3cc4cc(c3O[C@@H]3O[C@H](C(=O)O)[C@@H](O)[C@H](O)[C@H]3NC(=O)CCCCCCCCC(C)C)Oc3ccc(cc3Cl)[C@@H](O)[C@@H]3NC(=O)[C@H](NC(=O)[C@@H]4NC(=O)[C@@H](NC2=O)c2cc(cc(O)c2Cl)Oc2cc1ccc2O)c1ccc(O)c(c1)-c1c(O[C@H]2O[C@H](CO)[C@@H](O)[C@H](O)[C@@H]2O)cc(O)cc1[C@@H](C(=O)NCCCN(C)C)NC3=O", "note": "[DALBAVANCIN]", "values": [{"measurement": "Ratio", "setting": "Staphylococcus aureus [1]", "value": 125}, {"measurement": "RatioAUC/MIC", "setting": "Streptococcus pneumoniae [2]", "value": 23.8}, {"measurement": "MBC", "setting": "Staphylococcus aureus [3]", "value": 0.5, "unit": "mg/L"}, {"measurement": "MIC", "setting": "Staphylococcus aureus [3]", "value": 0.12, "unit": "mg/L"}, {"measurement": "RatioAUC/MIC", "setting": "Staphylococcus aureus [4]", "value": 364}, {"measurement": "half-life", "setting": "[5]", "value": 13.1, "unit": "h"}, {"measurement": "Activity", "setting": "Staphylococcus aureus [6]", "value": 4}, {"measurement": "Ratio", "setting": "Staphylococcus aureus [7]", "value": 35.3}, {"measurement": "Ratio", "setting": "Staphylococcus aureus [8]", "value": 109}, {"measurement": "RatioAUC/MIC", "setting": "Streptococcus pneumoniae [9]", "value": 14.1}, {"measurement": "RatioAUC/MIC", "setting": "Streptococcus pneumoniae [10]", "value": 31.8}, {"measurement": "RatioAUC/MIC", "setting": "Streptococcus pneumoniae [11]", "value": 4.8}, {"measurement": "RatioAUC/MIC", "setting": "Streptococcus pneumoniae [12]", "value": 18}, {"measurement": "Activity", "setting": "Staphylococcus aureus [13]", "value": 122}, {"measurement": "Ratio", "setting": "Staphylococcus aureus [14]", "value": 119}, {"measurement": "RatioAUC/MIC", "setting": "Staphylococcus aureus [15]", "value": 163}, {"measurement": "RatioAUC/MIC", "setting": "Streptococcus pneumoniae [16]", "value": 34.5}, {"measurement": "Activity", "setting": "Streptococcus pneumoniae [17]", "value": 1.53}, {"measurement": "RatioAUC/MIC", "setting": "Streptococcus pneumoniae [18]", "value": 9.9}, {"measurement": "RatioAUC/MIC", "setting": "Streptococcus pneumoniae [19]", "value": 4}, {"measurement": "RatioAUC/MIC", "setting": "Staphylococcus aureus [20]", "value": 361}, {"measurement": "Activity", "setting": "Streptococcus pneumoniae [21]", "value": 4.62}, {"measurement": "ED 1-log kill", "setting": "Staphylococcus aureus [22]", "value": 267, "unit": "mg/kg/day"}, {"measurement": "RatioAUC/MIC", "setting": "Streptococcus pneumoniae [23]", "value": 18}, {"measurement": "MBC", "setting": "Streptococcus pneumoniae [24]", "value": 0.008, "unit": "mg/L"}, {"measurement": "MIC", "setting": "Streptococcus pneumoniae [24]", "value": 0.008, "unit": "mg/L"}, {"measurement": "MBC", "setting": "Staphylococcus aureus [25]", "value": 0.12, "unit": "mg/L"}, {"measurement": "MIC", "setting": "Staphylococcus aureus [25]", "value": 0.06, "unit": "mg/L"}, {"measurement": "Ratio", "setting": "Staphylococcus aureus [26]", "value": 173}, {"measurement": "Ratio", "setting": "Staphylococcus aureus [27]", "value": 242}, {"measurement": "RatioAUC/MIC", "setting": "Staphylococcus aureus [28]", "value": 216}, {"measurement": "RatioAUC/MIC", "setting": "Staphylococcus aureus [29]", "value": 452}, {"measurement": "AUC", "setting": "[30]", "value": 10600, "unit": "µg·h/mL"}, {"measurement": "Cmax", "setting": "[31]", "value": 190, "unit": "µg/mL"}]}
